{"data": "Results collected from several papers", "cell line": "IGROV-1", "read-out": "cell growth or viability", "note": "Protocols differ between the studies behind these lines."}
{"Structure (SMILES)": "COc1ccc(C(=O)/C=C/c2ccc3c(c2)OCCO3)cc1S(N)(=O)=O", "test": "SRB", "setting": "10 µM", "measurement": "inhibition", "value": "36%"}
{"Structure (SMILES)": "S=C([S][Au-][P+](CCCCCC[P+]([Au-][S]C(=S)n1cccn1)(c1ccccc1)c1ccccc1)(c1ccccc1)c1ccccc1)n1cccn1", "measurement": "GI50", "value": "2.26 µM"}
{"Structure (SMILES)": "COc1cc2c3cc1Oc1c(OC)c(OC)cc4c1[C@@H](Cc1ccc(O)c(c1)Oc1ccc(cc1)C[C@@H]3N(C)CC2)N(C)CC4", "setting": "72 h", "measurement": "IC50", "value": "29.6 µM"}
{"Structure (SMILES)": "Cc1cc(C)n(C(=S)[S][Au][PH](CCCCCC[PH]([Au][S]C(=S)n2nc(C)cc2C)(c2ccccc2)c2ccccc2)(c2ccccc2)c2ccccc2)n1", "measurement": "GI50", "value": "1.19 µM"}
{"Structure (SMILES)": "COc1ccc(-c2ccc(-c3ccc(C(=N)N)nc3)s2)cc1Cl", "test": "SRB", "measurement": "GI50", "value": "1.78 µM"}
{"Structure (SMILES)": "COc1ccc(C(=O)/C=C/c2cccc3ccccc23)cc1S(N)(=O)=O", "test": "SRB", "setting": "48 h", "measurement": "GI50", "value": "2.3 µM"}
{"Structure (SMILES)": "COc1ccc(-c2ccc(-c3ccc(C(=N)N)nc3)s2)cc1", "test": "SRB", "measurement": "GI50", "value": "1.84 µM"}
{"Structure (SMILES)": "COc1cccc(Oc2ccccc2NC(=O)CNC(=O)c2cccc3ccccc23)c1", "test": "SRB", "setting": "48 h", "measurement": "GI50", "value": "1.05 µM"}
